Assay outcomes: PubChem BioAssay, Johns Hopkins Ion Channel Center
MrgX1 agonist: activates human MrgX1 receptor signaling. Q96LB2. MrgX1-HEK293 cells, Fluo-4 calcium fluorescence, agonist mode; stronger effect = higher value. B-score at 10 µM. actives 0.44% (n = 310,000). AID 588627;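 active = calcium response B-score plate-corrected fluorescence ratio at least 3 library SD, with starting fluorescence B-score inside 5 SD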
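Material: HEK293 cells stably expressing human MrgX1 receptor | Quantity: 15,000 cells per well | Times: Cells plated overnight, dye loaded 0.5 h 37 °C, 0.5 h room temperature | Measured by: Kinetic Fluo-4 NW fluorescence of intracellular calcium | Control set: Positive and negative controls per plate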
MrgX1 antagonist: blocks BAM8-22 activation of human MrgX1 receptor. Q96LB2. MRGX1-HEK293 calcium flux, Fluo-4, BAM8-22 antagonism; stronger effect = lower value. B-score at 10 µM. actives 1.3% (n = 310,000). AID 588676;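 active = calcium-response B-score plate-corrected more than 3 library SD below zero, starting fluorescence within 5 deviations, no agonist response on first addition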;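 note: peak minus trough fluorescence over baseline after final BAM8-22 challenge near maximal dose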
RGS4 inh: human RGS4 inhibition; B-score at 10 µM; P49798; actives 0.45% (n = 310,000); HEK293 M3R/RGS4 inducible, Fluo-4 calcium flux; stronger effect = higher value; triggered by carbachol at its EC20;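 active = B-score, a plate-corrected calcium signal, over three deviations above library mean, with baseline fluorescence within five deviations of library mean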;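 note: RGS4 expression induced by doxycycline in cells with stable M3 receptor; B-score is computed from the integrated fluorescence ratio over baseline after carbachol; higher B-score means a larger calcium signal and so more RGS4 inhibition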
Target sequence (P49798 whole entry, looked up): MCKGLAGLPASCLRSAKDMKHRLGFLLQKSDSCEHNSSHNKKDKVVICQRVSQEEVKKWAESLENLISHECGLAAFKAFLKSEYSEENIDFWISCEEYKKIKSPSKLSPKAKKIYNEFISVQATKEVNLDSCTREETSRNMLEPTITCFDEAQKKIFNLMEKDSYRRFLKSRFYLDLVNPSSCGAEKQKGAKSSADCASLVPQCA
MrgX1 PAM: allosterically activates human MrgX1 receptor signaling; MrgX1-HEK293, Fluo-4 calcium flux, FDSS; stronger effect = higher value; Q96LB2; actives 0.63% (n = 310,000); B-score at 10 µM; AID 588675;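 active = plate-corrected calcium response at least 3 library SD above typical, normal starting fluorescence, not activating the receptor alone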;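 note: compound read alongside a low EC10 to EC30 dose of BAM8-22 agonist; peak minus trough fluorescence over baseline measured at the second addition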
RGS4 act: RGS4 potentiation or activation; HEK293 M3R/inducible RGS4, carbachol calcium flux Fluo4; stronger effect = lower value; B-score at 10 µM; actives 0.92% (n = 310,000);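 active = B-score of the integrated calcium signal more than 4 SD below the library mean, with starting fluorescence not abnormally high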;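 note: negative B-score means reduced calcium response which marks RGS4 activation or potentiation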
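Also added: carbachol at ECmax as muscarinic agonist stimulus; Assay system: HEK293 cells with stable M3R and inducible RGS4; Timing: overnight RGS4 induction, 30 min dye load 37 °C, 20 min compound RT; Measured by: Fluo4-AM (2 µM) calcium-flux fluorescence, kinetic read.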
RGS4 block valid: validation of RGS4 inhibitors | shares compounds with RGS4 inh | HEK293 M3R/RGS4, carbachol calcium Fluo-4 fluorescence; carbachol added at its EC20; 0 = buffer wells, 100 = carbachol control | calcium response, % at 10 µM | actives 65% (n = 1,700);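 active = duplicate-averaged calcium response above the buffer-only control mean plus 5 SD of those controls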;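 note: integrated fluorescence ratio F max minus min over baseline F0; higher response in RGS4-induced cells means RGS4 inhibition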
M3R Ca ctr: checks RGS4 inhibitor effects in non-induced HEK293 M3R cells. actives 20% (n = 1,900). AID 493000. shares compounds with RGS4 inh. carbachol calcium Fluo-4; submaximal (EC20) carbachol stimulus; buffer wells 0%, carbachol control wells 100%. activity (percent), % at 10 µM; call rule not given here;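 note: RGS4 induction absent so cells express M3R without RGS4; higher means more calcium signal and flags a non-specific hit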
RGS4 inh ctr2: second RGS4 inhibitor counter-screen in uninduced cells lacking carbachol. shares compounds with RGS4 inh. HEK293 M3R/RGS4 non-induced, Fluo-4 calcium, no carbachol; normalised: buffer wells 0%, carbachol wells 100%. calcium response (agonist-mode artifact), % at 10 µM. actives 22% (n = 1,900). AID 493001;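 active = duplicate-averaged calcium rise in uninduced cells above buffer wells' mean plus 5 SD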
An asterisk follows results filed as active; i = inactive; x = no result given. Shown are actives, neighbours in structure and some others; about 3.5% of the full set was active somewhere.

SMILES	MrgX1 agonist	MrgX1 antagonist	RGS4 inh	MrgX1 PAM	RGS4 act	RGS4 block valid	M3R Ca ctr	RGS4 inh ctr2
CCCn1c(C(C)Nc2nc(-c3cccc(Br)c3)cs2)nc2ccccc21 (stereo not given)	i	i	i	i	i	x	i	i
N#C/C(=C\c1ccc(OC(F)F)cc1)C(=O)N1CCCCC1	i	i	5.8*	i	i	16%*	i	i
Cc1ccc(NS(=O)(=O)N(C)C)cc1	i	i	i	i	i	x	x	x
O=C(CSc1ncn(-c2ccccc2)n1)Nc1ccc(Br)cn1	i	i	i	i	i	x	x	x
O=C(c1ccco1)N1CCN(c2ncnc3c(-c4ccc(Cl)cc4)nsc23)CC1	i	i	5.2*	i	i	i	i	i
Cc1cc(C(=O)NCc2ccccc2F)c2ccccc2n1	i	i	i	i	i	x	x	x
COc1ccc(C2=Nn3c(nnc3-c3cccnc3)SC2)cc1OC	i	i	i	i	i	i	i	i
CN(C(=O)COC(=O)c1cccnc1Nc1ccccc1F)C1CCS(=O)(=O)C1 (stereo not given)	i	i	i	i	i	x	x	x
C#CCOCCOCCOCCNc1nc(N2CCN(C(=O)CCCCCCCCCCNC(=O)[C@H](CCCCN)n3cc(CCO)nn3)CC2)nc(N2CCN(C(=O)CCCCCCCCCCNC(=O)[C@H](CCCCN)n3cc(CCO)nn3)CC2)n1	i	i	x	i	x	x	x	x
O=CC1=C(c2ccccc2)Oc2ccccc2O1	i	i	10*	i	i	19%*	40%*	i
O=C(O)c1ccc2c(=O)n3c(nc2c1)/C(=C/c1ccc(Cl)c(Cl)c1)CC3	i	i	16*	i	i	30%*	i	i
Cc1c(N(C)S(=O)(=O)c2cc(C(=O)NCC3CCCO3)ccc2Cl)c(=O)n(-c2ccccc2)n1C (stereo not given)	i	i	i	i	i	x	x	x
O=C1/C(=C\c2cccc(O)c2O)SC(=S)N1Cc1ccccc1	i	i	8.4*	i	i	18%*	i	i
Cc1cnc(Sc2ncccc2[N+](=O)[O-])nc1	i	i	i	i	i	x	x	x
Oc1ccc(/C=N/Nc2ccc(C(F)(F)F)cn2)cc1	i	i	i	i	i	x	i	i
O=C(NC1CCC(=O)N(CCOc2ccccc2)CC1)OCc1ccccc1 (stereo not given)	i	i	i	i	i	x	x	x
Cc1cccc(NC(=O)c2ccc(S(=O)(=O)N(C)C)cc2)c1	i	i	i	i	i	x	x	x
O=C1c2ccccc2C(=O)N1n1cccc1	i	i	i	i	i	x	x	x
CCOc1ccccc1CNC(=O)c1c([N+](=O)[O-])c(C)nn1C	i	i	i	i	i	x	x	x
CC(C)NCC(O)c1ccc2ccccc2c1 (stereo not given)	i	i	x	i	x	x	x	x
NC[C@@H]1O[C@H](C23CC4CC(CC(C4)C2)C3)Cc2c1ccc(O)c2O	i	i	10*	i	i	10%*	i	i
CN1c2ccccc2C(C)(C)C12CC(c1ccc(S(=O)(=O)N3CCCCC3)cc1)=NO2 (stereo not given)	i	i	i	i	i	x	x	x
